Tests used:
[1] = system: caspase 7; assay: Activation of apoptosis; assay type: cell-based; details: same concentration of 5b and 1
[2] = Rate of reaction of prodrugs with 4 mM GSH; assay type: in vitro ADME; details: for kGSH/kGSH (mean ± SD): rate with GSH alone, normalised to itself
[3] = system: panel of NSCLC cell lines; assay: Proliferation of panel of NSCLC cell lines; assay type: cell-based; details: Homo sapiens, read-out: IC50 range over panel of NSCLC cell lines
Procedure, shortened: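 Cell lines from ATCC were cultured per the supplier's protocol and tested by MTT assay per the kit protocol. Each concentration was run in six repeats, in at least two independent experiments. IC50 values were obtained by curve fitting.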

[4] = system: recombinant GSTP1; assay: GSTP1-catalyzed reaction of prodrug with GSH; assay type: in vitro ADME; details: recombinant GSTP1 versus GSH alone
Procedure, shortened: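 Kinetics were run at 37 °C by UV–visible spectrophotometry in 0.1 M phosphate buffer pH 7.4 with 50 μM DTPA and 4 mM GSH, with or without 40 nM GST. Substrate (typically 10 μM) was added after buffer and enzyme reached thermal equilibrium. Absorbance was followed at 302 nm, and the rate came from a first-order exponential fit.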

[5] = system: H1703 NSCLC cells; assay: Alkaline Comet assay; assay type: cell-based, human; details: H1703, 24 h treatment, 5 μM
[6] = system: A549 NSCLC cells; assay: Cellular uptake and metabolism by LC/MS; assay type: in vitro ADME, human; details: A549, 10 μM, any time point from 5 min to 1 h
Procedure, shortened: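 A549 cells were plated in 75 cm2 flasks overnight at 37 °C, then exposed to 10 μM test compound for varying times. Cells were lysed by scraping in 10 mM HCl/acetonitrile, 5% sulfosalicylic acid was added, and samples were spun at 12000g for 15 min and filtered. Analysis was by Q-TOF LC/MS in positive ion mode: C18 column, water/acetonitrile/0.1% formic acid gradient, extracted ion chromatograms at [M+H]+, with a lysate spiked with authentic compound as reference.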

[7] = system: A549 human lung adenocarcinoma xenografts; assay: A549 xenograft tumor growth; assay type: in vivo, NCr nu/nu athymic mice; details: 92 μmol/kg intravenously, 2 times a week for 4 weeks; compared to 1 or saline controls
[8] = Analysis of metabolites in resected tumors; assay type: in vivo, NCr nu/nu athymic mice; details: resected tumors after 92 μmol/kg i.v., 2 times a week for 4 weeks
Procedure, shortened: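 A549 cells, passaged at most four times in RPMI 1640 with 10% FBS, were harvested at 70–80% confluence and implanted s.c. at 5 × 10^6 cells/0.2 mL PBS into NCr nu/nu mice. At about 3 mm × 3 mm, mice were randomised into groups of 12. Test compound was given by tail vein at 92 μmol/kg in 20 μL DMSO, twice weekly for 4 weeks. Tumours were removed at euthanasia right after the last dose and frozen immediately for metabolite analysis.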

[9] = molecular target: PARP-1 enzyme (Homo sapiens, UniProt P09874); assay: PARP-1 enzyme inhibition; assay type: biochemical; details: presence or absence of GSH (4 mM)/GSTP1 (40 nM)
Sequence of PARP-1 enzyme (P09874 whole entry): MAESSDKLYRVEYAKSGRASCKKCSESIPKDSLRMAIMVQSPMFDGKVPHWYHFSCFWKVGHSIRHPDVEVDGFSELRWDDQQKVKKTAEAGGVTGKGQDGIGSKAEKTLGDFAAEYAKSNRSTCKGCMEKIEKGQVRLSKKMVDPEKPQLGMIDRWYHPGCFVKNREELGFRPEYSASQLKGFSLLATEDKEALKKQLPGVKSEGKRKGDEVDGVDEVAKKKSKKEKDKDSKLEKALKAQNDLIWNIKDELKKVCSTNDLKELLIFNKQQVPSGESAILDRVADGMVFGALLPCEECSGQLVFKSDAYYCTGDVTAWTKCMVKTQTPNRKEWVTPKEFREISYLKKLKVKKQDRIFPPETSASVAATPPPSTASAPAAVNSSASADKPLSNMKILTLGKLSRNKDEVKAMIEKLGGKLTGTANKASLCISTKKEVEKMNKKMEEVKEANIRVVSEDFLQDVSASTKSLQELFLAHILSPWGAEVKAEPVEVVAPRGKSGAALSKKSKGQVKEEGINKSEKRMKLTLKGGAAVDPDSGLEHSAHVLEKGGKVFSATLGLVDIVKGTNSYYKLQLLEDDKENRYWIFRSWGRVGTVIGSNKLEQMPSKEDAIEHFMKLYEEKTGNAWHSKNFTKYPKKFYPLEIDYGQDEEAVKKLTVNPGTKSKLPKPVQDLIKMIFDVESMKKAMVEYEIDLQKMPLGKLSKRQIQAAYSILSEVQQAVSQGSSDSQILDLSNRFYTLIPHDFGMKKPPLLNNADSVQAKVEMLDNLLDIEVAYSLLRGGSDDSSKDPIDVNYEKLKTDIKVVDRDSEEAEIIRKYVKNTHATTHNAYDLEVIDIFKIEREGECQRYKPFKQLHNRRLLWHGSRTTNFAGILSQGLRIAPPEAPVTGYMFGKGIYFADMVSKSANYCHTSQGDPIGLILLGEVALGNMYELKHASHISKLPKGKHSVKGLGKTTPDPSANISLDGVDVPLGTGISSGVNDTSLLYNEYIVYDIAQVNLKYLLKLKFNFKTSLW

[10] = system: A549 lung adenocarcinoma cells; assay: Immunoblot analysis of glutathionylation, stress signaling and apoptosis; assay type: cell-based, human
Procedure, shortened: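 A549 lysates from cells treated with test compound (1 μM for the apoptosis markers) were immunoblotted for p38, eIF2α phosphorylation, CHOP, BiP, ATF4, p53 Ser15, Puma, and cleaved caspases 8, 3 and 7 and PARP. […] Blots are representative of at least three independent experiments.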

[11] = system: A549 cells; assay: Colony forming assay; assay type: cell-based, human; details: A549, combination treatment of 14 and 13

Structure (SMILES)	apoptotic signal (cleaved caspase 7) [1]	kGSH/kGSH (mean ± SD) [2]	IC50 [3]	effect on tumor growth [7]	parent drug and liberated PARP-1 inhibitor in tumors [8]	further results
O=C(c1cc(Cc2n[nH]c(=O)c3ccccc23)ccc1F)N1CCN(C(=O)C2CC2)CC1 [Compound 1, olaparib, reference compound]	did not trigger apoptosis	–	–	–	–	–
CCOC(=O)N1CCN(/[N+]([O-])=N/Oc2ccc([N+](=O)[O-])cc2[N+](=O)[O-])CC1 [Compound 2, O^2-(2,4-dinitrophenyl) 1-[(4-ethoxycarbonyl)piperazin-1-yl]diazen-1-ium-1,2-diolate, reference compound]	–	1 ± 0.001	–	–	–	–
O=C(c1cccc(Cc2n[nH]c(=O)c3ccccc23)c1)N1CCN(/[N+]([O-])=N/Oc2ccc([N+](=O)[O-])cc2[N+](=O)[O-])CC1 [Compound 5a]	–	–	3 to 20 µM	–	–	–
O=C(c1cc(Cc2n[nH]c(=O)c3ccccc23)ccc1F)N1CCN(/[N+]([O-])=N/Oc2ccc([N+](=O)[O-])cc2[N+](=O)[O-])CC1 [Compound 5b]	strong apoptotic signal	1 ± 0.007	3 to 20 µM	reduced growth of tumors to a lesser extent	detected in some tumors	parent compound still present ([2]; 4 mM GSH, after 2 half-lives, LC/MS): 25%; enhancement of reaction with GSH when GSTP1 present [4]: over 10 fold; DNA strand break damage (Comet assay) [5]: significant DNA strand break damage; parent compound in cell lysates [6]: not detected
CNc1ccc(C(=O)Oc2cc(O/N=[N+](\[O-])N(C)C)c([N+](=O)[O-])cc2[N+](=O)[O-])cc1 [Compound 8, PABA/NO, reference compound]	–	1 ± 0.003	–	–	–	–
CN(C)/[N+]([O-])=N\Oc1cc(O/N=[N+](\[O-])N2CCN(C(=O)c3cc(Cc4n[nH]c(=O)c5ccccc45)ccc3F)CC2)c([N+](=O)[O-])cc1[N+](=O)[O-] [Compound 13]	–	1 ± 0.004	–	significant reduction of the tumor growth	detected in some tumors	PARP-1 enzyme inhibition, activated versus prodrug [9]: Activated compound is a much better PARP-1 inhibitor than the prodrug; time to caspase 8 activation ([10]; A549, 1 μM): ≤ 6 h; time to detection of glutathione attached to protein ([10]; A549, nonreducing immunoblot): ≤ 1 h; time to activation of stress kinase p38 ([10]; A549, phosphorylation persisted for 8 h): ≤ 15 min; cytotoxicity in combination with 14 [11]: enhanced toxicity
